Source: PubChem
EBV LMP1 NFkB – inhibitors of Epstein-Barr LMP1-induced NF-kappaB reporter. LMP1-induced NF-kappaB luciferase reporter cells, luminescence. inhibition, % at 12.5 µM. 350,000 tested, 0.69% active. AID 504558; in the data active = inhibition above about 41%;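 also: 0% = neutral control wells and 100% = reference inhibitor control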
NR2E3 ag-1 – human photoreceptor-specific nuclear receptor agonism; Q9Y5X4; CHO-S Gal4-NCOR/VP16-NR2E3 two-hybrid, luciferase; inhibition of corepressor binding, % at 3.98 µM; 360,000 tested, 0.35% active;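 active = inhibition above the mean of all tested compounds plus 3 SD, cut at about 70% in these data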;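 also: 0% = DMSO with NR2E3 transfected cells and 100% = cells lacking NR2E3 construct; higher means lower luciferase signal from less NR2E3 corepressor binding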
Target sequence (Q9Y5X4 whole entry, looked up, the tested form may be a part): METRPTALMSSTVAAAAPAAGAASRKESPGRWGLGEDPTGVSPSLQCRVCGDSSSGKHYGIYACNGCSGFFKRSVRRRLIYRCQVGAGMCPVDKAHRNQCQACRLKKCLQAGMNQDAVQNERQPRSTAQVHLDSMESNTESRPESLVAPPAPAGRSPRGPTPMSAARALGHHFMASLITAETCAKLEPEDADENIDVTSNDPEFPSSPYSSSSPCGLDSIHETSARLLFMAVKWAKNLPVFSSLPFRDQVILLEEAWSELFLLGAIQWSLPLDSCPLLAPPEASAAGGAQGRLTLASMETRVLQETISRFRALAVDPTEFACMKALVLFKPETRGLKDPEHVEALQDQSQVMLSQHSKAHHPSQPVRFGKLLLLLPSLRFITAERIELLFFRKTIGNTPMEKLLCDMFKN
TROY signal inh – inhibitors of TROY-dependent NF-kB signaling; Q293 LMP1-TROYcd NF-kB luciferase reporter, 4 h; inhibition, % at 10 µM; 360,000 tested, 0.98% active; AID 1347056;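 active = compounds whose plate-normalised and pattern-corrected inhibition of the luciferase reporter signal at the single screening dose is 50% or more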
HIF activator – HIF pathway transcriptional activation; activation, % at 7.5 µM (by protocol); U2OS HRE-luciferase reporter, luminescence; normalized: DMSO 0%, desferrioxamine 100%; 300,000 tested, 0.32% active;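 active = mean activation of at least 10% of the iron chelator positive control signal, with at least half of replicates also reaching 10%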
NR2E3 ag-2 – activates human photoreceptor nuclear receptor NR2E3; inhibition of corepressor binding, % at 4.78 µM; Q9Y5X4; 320,000 tested, 0.12% active; GST-NR2E3/biotin-RetCOR TR-FRET, 1536-well;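 active = percent inhibition above the cutoff of mean plus 3 SD of all tested compounds, set per screening campaign, cut at about 20% in these data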;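 also: 0% = DMSO wells and 100% = biotin wells as full block of FRET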
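System: GST-tagged NR2E3 plus biotinylated RetCOR corepressor; Amount: 1.35 nM GST-tagged NR2E3 final; Dosing: single nominal compound dose of 4.8 µM; Schedule: 5 h incubation at 4 °C; Technique: TR-FRET with europium anti-GST and streptavidin-D2, 340 nm excitation; Controls: biotin wells as high control, 0.6% DMSO wells as low control.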
* hit, by the source's call; nt = no result given. Only some compounds are listed: those with a hit (about 2% of all), similar ones and a draw of the others.

SMILES	EBV LMP1 NFkB	NR2E3 ag-1	TROY signal inh	HIF activator	NR2E3 ag-2
Cc1cc(F)ccc1-c1cc(C(=O)NCc2cc(C(F)(F)F)cc(C(F)(F)F)c2)[nH]n1	nt	-36.8	30.1	nt	nt
O=C(Nc1ccc(Oc2c(F)c(F)c(F)c(F)c2F)cc1)OC1CCN2Cc3ccccc3N=C12 (configuration not stated)	-98.1	-21.5	61.1*	-4.2	-0.5
COc1ccc(CN2C(=O)c3cccnc3C2Nc2cc(Cl)ccc2OC)cc1 (configuration not stated)	65.8*	-2.2	1.1	-0.5	3.1
Cc1ccc(C(=O)c2c(C)oc3c2C(=O)C(=O)c2ccccc2-3)cc1	45.9*	-97.8	28.8	3.1	9.9
COc1ccccc1C=CC(=O)C=Cc1ccccc1OC	66.0*	5.2	-35.8	nt	nt
COC(=O)c1ccc(CC(=O)c2ccc(O)cc2O)o1	-0.2	-21.6	13.3	0.0	3.2
CCOC(=O)N(C)c1c(CC)nc2c(OCc3ccccc3)cccn12	nt	8.4	-18.9	nt	nt
C[C@H](CO)N1C[C@H](C)[C@@H](CN(C)C(=O)NC2CCCCC2)Oc2c(NS(=O)(=O)c3cn(C)cn3)cccc2C1=O	49.8*	2.1	12.8	nt	nt
CC(C)CCCCCCNC(=S)Nc1ccc(S(=O)(=O)N2CCOCC2)cc1	-7.1	22.9	56.4*	-0.4	3.1
COc1cc2ccccc2cc1C(=O)NNC(=O)c1ccccc1O	14.3	-16.5	-18.1	11.9*	3.2
Cc1cc(S(=O)(=O)N2CCCC(N3CCOCC3)C2)c(C)cc1Cl (configuration not stated)	0.7	7.4	-10.3	-1.8	-2.0
O=C(O)c1ccc(N=N/C(=N\Nc2ccc(C(=O)O)cc2)c2ccccc2)cc1	-4.2	-37.4	-41.3	-1.9	4.4
O=C(O)C[C@H]1c2ccccc2S(=O)(=O)N1C1CCCC1	-5.7	16.6	-21.3	1.2	-0.5
CCc1ccc(OCC(=O)c2c(O)c3ccccc3oc2=O)cc1	5.4	-31.3	58.7*	1.7	2.7
NNC(=O)CS(=O)(=O)c1ccc(Cl)cc1	-2.1	8.8	-14.0	0.5	0.9
CCOC(=O)C1CCN(C(=O)CNC(=O)OC(C)(C)C)CC1	43.2*	-10.1	3.2	-0.3	3.9
CCn1cc(C(=O)NCC(OC)OC)c(=O)c2cc(S(=O)(=O)N3CCC(C)CC3)ccc21	8.2	-14.8	18.6	29.7*	2.2
O=c1nc(N/N=C/C=C/c2ccccc2)cn[nH]1	47.5*	-117.7	41.2	-0.3	-0.8
CS(=O)(=O)N(CC(=O)N1CCOCC1)c1cc(Cl)ccc1Cl	14.3	-32.9	4.1	0.8	-0.7
CC[C@@H](C)C(C(=O)N1CCN(C(=O)OC(C)(C)C)CC1)n1cc(-c2cn([C@@H](C)C(=O)N3CCN(C(=O)OC(C)(C)C)CC3)nn2)nn1 (some centres not stated)	1.4	4.9	54.6*	-0.4	1.9
COc1ccc(-c2sc3ccc(N4CCOCC4)cc3c2C#CCO)cc1	-1.5	-5.4	54.3*	nt	nt
O=C(CCCN1C(=O)/C(=C\c2ccccc2)SC1=S)Nc1ccc(O)cc1	9.5	7.7	15.9	-0.6	-0.5
O=C(CCS(=O)(=O)c1ccc(Cl)cc1)Nc1nccs1	-8.4	-37.2	56.7*	nt	nt
COc1ccccc1OCc1nnc(SCC(=O)NCc2ccco2)n1-c1ccccc1	-15.3	7.3	-8.9	422.7*	1.7
COc1ccccc1N(CC(=O)N1CCCC1)S(=O)(=O)c1cc([N+](=O)[O-])ccc1Cl	-2.7	-13.7	4.0	nt	nt
SMILES	EBV LMP1 NFkB	NR2E3 ag-1	TROY signal inh	HIF activator	NR2E3 ag-2
CCN(CC)C(=O)C1=C(C)N(CCCN2CCCC2=O)C(=O)C(CC(=O)NCC2CCCCC2)C1 (configuration not stated)	-1.7	15.0	-0.8	nt	nt
Cc1ccc(C(=O)NCC(=O)OCc2nnc(-c3ccc([N+](=O)[O-])cc3)o2)s1	-6.0	-7.0	-9.1	nt	1.4
COc1ccc(S(=O)(=O)n2nc(OC(=O)c3ccc(C)cc3)cc2N)cc1	3.0	-5.2	59.3*	-0.5	1.2
CCCCC(=O)Nc1ccc(NC(=S)NC(=O)CC(C)C)cc1OC	11.2	-14.1	2.3	0.1	-1.6
Cc1ccc(NC2=Nc3ccccc3CC2)cc1	0.8	-97.1	61.5*	-0.1	1.8
O=C(NCC(c1ccco1)N1CCCC1)c1ccccc1F (configuration not stated)	-1.9	-14.8	56.8*	1.2	-0.5
CCOc1ccccc1N1CCN(Cc2cccc(OC)c2O)CC1	1.6	17.2	-22.4	-0.3	-0.1
CCN(Cc1ccccc1)C(=O)CCNS(=O)(=O)c1ccc2c(c1)CC(C)N2C(C)=O (configuration not stated)	4.6	-8.5	-10.2	69.4*	2.6
